Laboratory results: ChEMBL document CHEMBL1122142, “Synthesis and antiinflammatory activity of hexahydrothiopyrano[4,3-c]pyrazoles and related analogues” (J Med Chem, 1982)

Experiments:
Cavia porcellus [1] = assay: Tested in delayed hypersensitivity skin reaction (DHSR) after subcutaneous administration, activity reported as percent inhibition of erythema/induration of lesion; 9/24; format: functional
Method in brief: (§1)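 Male Hartley guinea pigs were sensitized with Mycobacterium tuberculosis in Freund's incomplete adjuvant, injected into each hind footpad and subcutaneously at the neck. After 3 weeks, 1.2 μg PPD was given intradermally. Compound in sesame oil was given sc, 3 animals per group, 30 min before and 5 h after PPD; screening dose 50 mg/kg.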

Mus musculus [2] = assay: The compound was evaluated for the mouse active Arthus (MAA) reaction activity for an ip dose of 150 mg/kg in mouse; format: functional; details: route intraperitoneal
Method in brief: (§2)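 CD-1 mice were sensitized ip with a 1:1 Freund's complete adjuvant emulsion containing BSA in saline, 5 weeks before challenge. Compound was suspended in 1% Na CMC in pyrogen-free saline and given as one ip or oral dose 1 h before skin challenge with BSA. Screening doses were 150 mg/kg ip and 300 mg/kg po, with some at 75 or 50 mg/kg ip. Lesions were excised 3.5 h after challenge and weighed against controls.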

Mus musculus [3] = assay: Inhibition of Mouse active Arthus (MAA) reaction activity was determined for an ip dose of 150 mg/kg in mouse; 21-30%; format: functional; details: route intraperitoneal
Cavia porcellus [4] = assay: Tested in delayed hypersensitivity skin reaction (DHSR) after subcutaneous administration, activity reported as percent inhibition of erythema/induration of lesion; 7/17; format: functional; method in brief: as §1
Mus musculus [5] = assay: Inhibition of Mouse active Arthus (MAA) reaction activity was determined for peroral dose of 150 mg/kg in mouse; 21-30%; format: functional; details: route oral
Cavia porcellus [6] = assay: The compound was evaluated for the delayed hypersensitivity skin reaction (DHSR) activity after subcutaneous administration; 14/36
Cavia porcellus [7] = assay: The compound was evaluated for the delayed hypersensitivity skin reaction (DHSR) activity after subcutaneous administration; 8/19
Mus musculus [8] = assay: Mouse active Arthus (MAA) reaction activity was determined for an ip dose of 150 mg/kg in mouse; 31-40%; format: functional; details: route intraperitoneal
Mus musculus [9] = assay: Inhibition of Mouse Active Arthus reaction following 150 mg/Kg i.p.; 41-60% inhibition.; format: functional; details: Mus musculus, ip
Cavia porcellus [10] = assay: Tested in delayed hypersensitivity skin reaction (DHSR) after subcutaneous administration, activity reported as percent inhibition of erythema/induration of lesion; 3/4; format: functional; method in brief: as §1
Cavia porcellus [11] = assay: The compound was evaluated for the delayed hypersensitivity skin reaction (DHSR) activity after subcutaneous administration; 15/21
Mus musculus [12] = assay: The compound was evaluated for the mouse active Arthus (MAA) reaction activity for an ip dose of 150 mg/kg in mouse; 31-40%; format: functional; details: route intraperitoneal; method in brief: as §2
Cavia porcellus [13] = assay: Tested in delayed hypersensitivity skin reaction (DHSR) after subcutaneous administration, activity reported as percent inhibition of erythema/induration of lesion; 10/0; format: functional
Cavia porcellus [14] = assay: The compound was evaluated for the delayed hypersensitivity skin reaction (DHSR) activity after subcutaneous administration; 12/21
Cavia porcellus [15] = assay: Tested in delayed hypersensitivity skin reaction (DHSR) after subcutaneous administration, activity reported as percent inhibition of erythema/induration of lesion; 13/4; format: functional
Mus musculus [16] = assay: The compound was evaluated for the mouse active Arthus (MAA) reaction activity expressed as inhibitory dose after oral administration; format: functional; details: read-out: ID50 (the source's name); method in brief: as §2
Mus musculus [17] = assay: Inhibition of Mouse active Arthus (MAA) reaction activity was determined for peroral dose of 300 mg/kg in mouse; 21-30%; format: functional; details: route oral
Cavia porcellus [18] = assay: Tested in delayed hypersensitivity skin reaction (DHSR) after subcutaneous administration, activity reported as percent inhibition of erythema/induration of lesion; 3/10; format: functional; method in brief: as §1
Mus musculus [19] = assay: Mouse active Arthus (MAA) reaction activity was determined for an peroral dose of 300 mg/kg in mouse; format: functional; details: route oral
Cavia porcellus [20] = assay: Tested in delayed hypersensitivity skin reaction (DHSR) after subcutaneous administration, activity reported as percent inhibition of erythema/induration of lesion; 17/49; format: functional
Rattus norvegicus [21] = assay: Adjuvant-induced arthritis was determined for a dose of 150 mg/kg administered orally; 17/0; format: functional; details: po
Method in brief: (§3)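 Male Lewis rats; day 0, 0.50 mg desiccated Mycobacterium butyricum in 0.10 mL light mineral oil into left plantar paw. Compound dissolved or suspended in 1% CMC, dosed daily for 21 days starting the day before adjuvant. On day 21, injected and noninjected hind paws weighed. Values are percent inhibition, local (injected paw)/systemic (noninjected paw).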

Rattus norvegicus [22] = assay: Adjuvant-induced arthritis was determined for a dose of 150 mg/kg administered intraperitoneally; 16/72; format: functional; details: ip, route intraperitoneal; method in brief: as §3
Rattus norvegicus [23] = assay: Adjuvant-induced arthritis was determined for a dose of 75 mg/kg oral administration; 1/0; format: functional; method in brief: as §3
[24] = Therapeutic ratio was determined for intraperitoneal administration; format: ADME; details: ip; read-out: TR
Mus musculus [25] = assay: The compound was evaluated for the mouse active Arthus (MAA) reaction activity expressed as inhibitory dose after ip administration; format: functional; details: read-out: ID50 (the source's name); method in brief: as §2
Cavia porcellus [26] = assay: Tested in delayed hypersensitivity skin reaction (DHSR) after subcutaneous administration, activity reported as percent inhibition of erythema/induration of lesion; 13/52; format: functional
Rattus norvegicus [27] = assay: Adjuvant-induced arthritis was determined for a dose of 75 mg/kg intraperitoneal administration; 28/78; format: functional; details: ip; method in brief: as §3
[28] = Acute toxicity as LD50 value was determined in mice administered intraperitoneally; format: organism-based; details: mouse, in vivo, ip
Rattus norvegicus [29] = assay: Carrageenan-induced edema was determined after intraperitoneal administration; format: functional; details: ip, read-out: ID50 (the source's name)
Method in brief: (§4)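 Adult male Sprague-Dawley (CD) rats, 160–200 g. Single dose in 1% CMC given 2 h before footpad injection of 0.05 mL 1% carrageenin in pyrogen-free saline. Paws removed and weighed at 3 h, with the contralateral paw as control. ID50 is the dose giving 50% edema inhibition.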

[30] = Acute toxicity as LD50 value was determined in mice administered orally; format: organism-based; details: mouse, in vivo, po
Rattus norvegicus [31] = assay: Carrageenan-induced edema was determined after oral administration; format: functional; details: read-out: ID50 (the source's name); method in brief: as §4
Cavia porcellus [32] = assay: Tested in delayed hypersensitivity skin reaction (DHSR) after subcutaneous administration, activity reported as percent inhibition of erythema/induration of lesion; 14/25; format: functional
Mus musculus [33] = assay: The compound was evaluated for the mouse active Arthus (MAA) reaction activity for an ip screening dose of 75 mg/kg; 21-30%; format: functional; details: route intraperitoneal; method in brief: as §2
Cavia porcellus [34] = assay: The compound was evaluated for the delayed hypersensitivity skin reaction (DHSR) activity after subcutaneous administration; 11/33
Mus musculus [35] = assay: Mouse active Arthus (MAA) reaction was determined value for oral administration
[36] = Therapeutic ratio was determined for peroral administration; details: po; read-out: TR

CC(=O)N1N=C2/C(=C/c3cccnc3)CSCC2C1c1cccnc1 (centres undefined)
Activity (Cavia porcellus [1]): 9
inhibition in vivo at 150 mg/kg (Mus musculus [2]): < 20%

CCCN1N=C2/C(=C/c3ccccc3C)CS(=O)(=O)CC2C1c1ccccc1C (centres undefined)
inhibition in vivo at 150 mg/kg (Mus musculus [3]): 21%
Activity (Cavia porcellus [4]): 7

CCCN1N=C2/C(=C/c3ccc(Cl)cc3)CSCC2C1c1ccc(Cl)cc1 (centres undefined)
inhibition in vivo at 150 mg/kg (Mus musculus [3]): 21%
inhibition in vivo at 150 mg/kg (Mus musculus [5]): 21%
Activity (Cavia porcellus [6]): 14

CCCN1N=C2/C(=C/c3ccccc3C)CSCC2C1c1ccccc1C (centres undefined)
Activity (Cavia porcellus [7]): 8
inhibition in vivo at 150 mg/kg (Mus musculus [8]): 31%

O=S1(=O)C/C(=C\c2ccccc2)C2=NNC(c3ccccc3)C2C1 (centres undefined)
inhibition in vivo at 150 mg/kg (Mus musculus [9]): 41%
Activity (Cavia porcellus [10]): 3

CCCn1nc(-c2ccc(C)cc2)c2c1/C(=C/c1ccc(C)cc1)CSC2
Activity (Cavia porcellus [11]): 15
inhibition in vivo at 150 mg/kg (Mus musculus [12]): 31%

Cc1ccc(/C=C2\CS(=O)(=O)CC3C2=NN(CCc2ccccc2)C3c2ccc(C)cc2)cc1 (centres undefined)
Activity (Cavia porcellus [13]): 10

CCCN1N=C2/C(=C/c3cccc(C(F)(F)F)c3)CSCC2C1c1cccc(C(F)(F)F)c1 (centres undefined)
Activity (Cavia porcellus [14]): 12
inhibition in vivo at 150 mg/kg (Mus musculus [8]): 31%

CC(C)(C)c1ccc(/C=C2\CS(=O)(=O)CC3C2=NN(CCc2ccccc2)C3c2ccc(C(C)(C)C)cc2)cc1 (centres undefined)
Activity (Cavia porcellus [15]): 13
ED50 (Mus musculus [16]): > 600 mg/kg

CCCN1N=C2/C(=C/c3ccccc3)CS(=O)(=O)CC2C1c1ccccc1 (centres undefined)
inhibition in vivo at 150 mg/kg (Mus musculus [9]): 41%
inhibition in vivo at 300 mg/kg (Mus musculus [17]): 21%
Activity (Cavia porcellus [18]): 3

CCCN1N=C2/C(=C/c3ccc(OC)cc3)CS(=O)(=O)CC2C1c1ccc(OC)cc1 (centres undefined)
inhibition in vivo at 300 mg/kg (Mus musculus [19]): < 20%
Activity (Cavia porcellus [20]): 17
inhibition in vivo at 150 mg/kg (Mus musculus [8]): 31%

CCCN1N=C2/C(=C/c3ccc(C)cc3)CS(=O)(=O)CC2C1c1ccc(C)cc1 (centres undefined)
inhibition in vivo at 150 mg/kg (Mus musculus [9]): 41%
inhibition in vivo at 150 mg/kg (Rattus norvegicus [21]): 17%
inhibition in vivo at 150 mg/kg (Rattus norvegicus [22]): 16%
inhibition in vivo at 75 mg/kg (Rattus norvegicus [23]): 1%
selectivity ratio [24]: 24
ED50 (Mus musculus [25]): 140 mg/kg
Activity (Cavia porcellus [26]): 13
inhibition in vivo at 75 mg/kg (Rattus norvegicus [27]): 28%
LD50 [28]: 3400 mg/kg
ED50 (Rattus norvegicus [29]): 84 mg/kg
LD50 [30]: > 4000 mg/kg
ED50 (Mus musculus [16]): > 600 mg/kg
ED50 (Rattus norvegicus [31]): 250 mg/kg

CCCn1nc(-c2ccc(C)cc2)c2c1/C(=C/c1ccc(C)cc1)CS(=O)(=O)C2
Activity (Cavia porcellus [32]): 14
inhibition in vivo at 75 mg/kg (Mus musculus [33]): 21%

CCCN1N=C2/C(=C/c3ccc(C)cc3)CSCC2C1c1ccc(C)cc1 (centres undefined)
inhibition in vivo at 300 mg/kg (Mus musculus [19]): < 20%
Activity (Cavia porcellus [34]): 11
inhibition in vivo at 150 mg/kg (Mus musculus [8]): 31%

CC(C)Cc1ccc(C(C)C(=O)O)cc1 (centres undefined) [IBUPROFEN]
ID50 (Mus musculus [35]): 494 mg/kg
selectivity ratio [36]: 3.4
